High-throughput results (PubChem BioAssay)
SMARCA2 activ – SMARCA2 function activation, primary screen; MG213 cells, MMTV-luciferase reporter, dexamethasone, overnight; 370,000 compounds, 1% hits; activation, % at 9.1 µM; AID 652017; in the data active = activation above about 7.8%;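 also: 0% = vehicle wells and 100% = reference activator wells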
TbMetRS inhib – Trypanosoma brucei MetRS inhibition; AID 624268; inhibition, % at 11.9 µM; 360,000 compounds, 0.4% hits; purified T. brucei MetRS, ATP depletion, Kinase-Glo luminescence;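 active = inhibition above a per-plate cutoff of the control wells' mean inhibition plus 3 SD, cut at about 5.5% in these data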;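 also: 0% = DMSO wells median and 100% = median of wells with control inhibitor compound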
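Measured by: Kinase-Glo luciferase luminescence reporting remaining unconsumed ATP. Material: purified T. brucei MetRS enzyme. Doses: 11.9 µM compound single dose, 0.9% DMSO. Medium: HEPES buffer containing pyrophosphatase, BSA, spermine, DTT. Times: 15 min preincubation, 2 h reaction, all 25 °C. Reagent: methionine, ATP and bulk E. coli tRNA.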
Efflux pump mplx – inhibitors of Candida antifungal efflux pumps expressed in yeast; S. cerevisiae Candida pump triplex, Nile Red efflux; inhibition, % at 10 µM; 330,000 compounds, 0.44% hits; AID 485275;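 active = plate passing quality check with inhibition over a set limit, or well fluorescence over plate mean plus 4 SD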;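 also: Nile Red retained in pooled yeast measured as flow cytometry median fluorescence; 0% = buffer negative control and 100% = Enniatin B positive control; higher means more Nile Red kept so more efflux inhibition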
AHR activator – human AHR activation. AHR-responsive luciferase reporter cells, luminescence. activation, % at 5 µM. 320,000 compounds, 2.5% hits; in the data active = activation above about 47%;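 also: 0% = vehicle wells and 100% = reference agonist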
Target sequence (P35869 whole entry, looked up): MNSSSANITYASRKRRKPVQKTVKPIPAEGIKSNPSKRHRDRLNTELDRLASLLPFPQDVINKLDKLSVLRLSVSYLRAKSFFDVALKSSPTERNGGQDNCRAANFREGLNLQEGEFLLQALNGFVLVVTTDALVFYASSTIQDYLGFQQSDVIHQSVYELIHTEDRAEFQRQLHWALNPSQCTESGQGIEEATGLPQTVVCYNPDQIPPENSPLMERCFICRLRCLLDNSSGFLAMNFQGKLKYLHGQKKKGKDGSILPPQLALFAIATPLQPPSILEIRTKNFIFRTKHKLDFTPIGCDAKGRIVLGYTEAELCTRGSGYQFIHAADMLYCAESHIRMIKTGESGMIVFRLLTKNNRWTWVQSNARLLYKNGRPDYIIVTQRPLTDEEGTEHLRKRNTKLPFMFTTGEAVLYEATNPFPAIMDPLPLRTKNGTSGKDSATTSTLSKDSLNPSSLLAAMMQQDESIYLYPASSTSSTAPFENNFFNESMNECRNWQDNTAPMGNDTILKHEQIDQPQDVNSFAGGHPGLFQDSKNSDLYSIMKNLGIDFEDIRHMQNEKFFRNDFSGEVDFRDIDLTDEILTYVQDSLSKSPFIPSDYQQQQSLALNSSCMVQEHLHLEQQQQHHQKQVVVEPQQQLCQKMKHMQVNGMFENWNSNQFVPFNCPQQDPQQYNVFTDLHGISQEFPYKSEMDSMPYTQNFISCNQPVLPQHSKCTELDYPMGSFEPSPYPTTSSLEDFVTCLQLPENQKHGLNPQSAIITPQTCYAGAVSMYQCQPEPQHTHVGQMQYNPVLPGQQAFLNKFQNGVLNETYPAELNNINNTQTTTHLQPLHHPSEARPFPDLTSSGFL
H9c2 TAG inh – triacylglycerol accumulation inhibition | 230,000 compounds, 0.66% hits | H9c2 cells, Nile Red lipid (TAG) fluorescence; cells loaded with 200 µM oleic acid | inhibition, % at 12.5 µM;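 active = pattern-corrected inhibition of lipid staining of at least 50% with the nuclear-stain viability signal not falling by more than 50%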;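 also: 0% = DMSO wells and 100% = triacsin C control wells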
Cmpd fluor yeast – compound fluorescence in yeast efflux pump counter-screen | shares compounds with Efflux pump mplx | S. cerevisiae AD/pABC3, flow cytometry | fluorescence ratio to DMSO, % at 10 µM | 1,700 compounds, 4% hits;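 active = fluorescence ratio to DMSO above its plate's cutoff, the plate mean ratio plus 5 SD, cut at about 210% in these data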;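 also: unstained yeast with no Nile Red so the signal is compound autofluorescence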
Mdr1 pump inh – inhibitors of Candida albicans Mdr1 efflux pump | inhibition, % at 10 µM | shares compounds with Efflux pump mplx | S. cerevisiae AD/CaMDR1, Nile Red efflux, flow cytometry | 1,700 compounds, 1% hits; in the data active = inhibition above about 26%;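 also: 0% = DMSO vehicle and 100% = reference inhibitor; higher means more Nile Red retained so more efflux inhibition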
Cdr2 pump inh – blocks the Candida albicans Cdr2 efflux pump in yeast. shares compounds with Efflux pump mplx. S. cerevisiae AD/CaCDR2, Nile Red retention, flow cytometry. Nile Red retention ratio vs DMSO, % at 10 µM. 1,700 compounds, 4% hits. AID 588520; in the data active = Nile Red retention ratio vs DMSO above about 190%;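 also: higher ratio means more blocking of Cdr2 efflux of the dye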
Cdr1 pump inh – blocks the Candida albicans Cdr1 efflux pump in yeast; inhibition, % at 10 µM; 1,700 compounds, 1% hits; shares compounds with Efflux pump mplx; S. cerevisiae AD/CaCDR1, Nile Red efflux, flow cytometry;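 active = inhibition above the screen-wide mean plus twice its standard deviation, cut at about 32% in these data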
An asterisk follows results filed as active. In the library only some 4.1% were active in any assay of this set; here they are far more common.

Results for Nc1nc(-c2ccc(Cl)cc2)nnc1-c1ccc(Br)cc1 ?
SMARCA2 activ: 4.0; TbMetRS inhib: 2.2; Efflux pump mplx: -0.1; AHR activator: -4.5; H9c2 TAG inh: -9.5

How did CCC(CO)Nc1cccc2c1S(=O)(=O)N(Cc1cn(Cc3cccc(F)c3)nn1)Cc1ccccc1O2 (stereo unspecified) do in these assays?
SMARCA2 activ: -3.2

Results for COC(=O)c1cc(-c2ccccc2OC)c(=O)n2c1CCC2 ?
SMARCA2 activ: -1.0

Results for COc1cc([N+](=O)[O-])ccc1NC(=O)NN1CCN(C)CC1 ?
SMARCA2 activ: 5.1; TbMetRS inhib: -0.5; Efflux pump mplx: 5.3*; AHR activator: 1.2; H9c2 TAG inh: 3.9; Cmpd fluor yeast: 84.4; Mdr1 pump inh: 0.2; Cdr2 pump inh: 93.2; Cdr1 pump inh: -0.2

How did COc1nc(NC23CC4CC(CC(C4)C2)C3)nc(OC)n1 do in these assays?
SMARCA2 activ: 2.6; TbMetRS inhib: -0.2; Efflux pump mplx: 0.5*; AHR activator: 8.1; H9c2 TAG inh: 14.1; Cmpd fluor yeast: 104.5; Mdr1 pump inh: -0.2; Cdr2 pump inh: 102.9; Cdr1 pump inh: 0.0

Results for COc1cc2sc(-c3ccccc3OC)c(-c3ccc(OCCN4CCOCC4)cc3)c2cc1OC ?
TbMetRS inhib: -1.7; Efflux pump mplx: 1.1; H9c2 TAG inh: -6.2; Cmpd fluor yeast: 109.5; Mdr1 pump inh: 0.0; Cdr2 pump inh: 103.9; Cdr1 pump inh: 0.0

Results for CCn1c(CNc2ccc(Cl)cc2)nnc1SCc1ccc(Cl)cc1 ?
SMARCA2 activ: -5.5; TbMetRS inhib: 0.2; Efflux pump mplx: 0.1; AHR activator: 11.6

Results for O=C(CN1CCN(C(=O)N2CCOCC2)CC1)Nc1ccc(Br)cc1 ?
SMARCA2 activ: -1.3; TbMetRS inhib: -1.6; Efflux pump mplx: 17.1*; AHR activator: 10.3; H9c2 TAG inh: -8.3; Cmpd fluor yeast: 98.3; Mdr1 pump inh: -0.1; Cdr2 pump inh: 103.0; Cdr1 pump inh: -0.1

What do the screens show for `c1ccc2c(c1)Cc1cc(CN3CCOCC3)ccc1-2`?
SMARCA2 activ: 6.3; TbMetRS inhib: -0.1; Efflux pump mplx: 5.9*; AHR activator: 5.5; Cmpd fluor yeast: 84.1; Mdr1 pump inh: -0.2; Cdr2 pump inh: 122.2; Cdr1 pump inh: -0.1

What do the screens show for `O=C(Nc1ccc(Cl)cc1)C1CCCN1S(=O)(=O)c1cccnc1` (stereo unspecified)?
SMARCA2 activ: -2.8

How did COc1cc2c(cc1OC)C(=O)N1[C@H]3c4cc(C)ccc4OC[C@@H]3[C@H](c3ccccc3)[C@]1(C)C(=O)N2 do in these assays?
SMARCA2 activ: 5.3; TbMetRS inhib: -0.3; Efflux pump mplx: -0.2; AHR activator: 0.2; H9c2 TAG inh: 6.9; Cmpd fluor yeast: 116.8; Mdr1 pump inh: 1.2; Cdr2 pump inh: 120.6; Cdr1 pump inh: 0.8

Results for Cc1ccc(NC(=S)NC(=O)C2CC2)cc1Cl ?
SMARCA2 activ: 3.8; TbMetRS inhib: -0.2; Efflux pump mplx: 0.2; H9c2 TAG inh: 12.4

Results for CCCCCCCCCC(=O)N/N=C(\C)c1cccnc1 ?
SMARCA2 activ: -4.5; TbMetRS inhib: 0.3; Efflux pump mplx: 1.6*; AHR activator: 8.9; H9c2 TAG inh: -25.2; Cmpd fluor yeast: 87.6; Mdr1 pump inh: 0.0; Cdr2 pump inh: 103.8; Cdr1 pump inh: -0.1

Results for COc1ccc2c(c1)C(=O)N1[C@H]3c4cc(Cl)ccc4OC[C@@H]3[C@H](c3ccccc3)[C@]1(C)C(=O)N2 ?
SMARCA2 activ: -1.0; TbMetRS inhib: -0.5; Efflux pump mplx: -0.4; AHR activator: 1.0; H9c2 TAG inh: 22.0; Cmpd fluor yeast: 89.3; Mdr1 pump inh: 0.0; Cdr2 pump inh: 111.6; Cdr1 pump inh: -0.2

What do the screens show for `Fc1ccc(CN2CCN(c3ncnc4scc(-c5ccccc5)c34)CC2)cc1`?
SMARCA2 activ: -2.9; TbMetRS inhib: -0.2; Efflux pump mplx: 1.7*; AHR activator: 3.7; Cmpd fluor yeast: 100.2; Mdr1 pump inh: -0.2; Cdr2 pump inh: 93.0; Cdr1 pump inh: 0.0

Results for OCC[n+]1ccc(/C=C/c2c[nH]c3ccccc23)cc1 ?
SMARCA2 activ: -2.4; TbMetRS inhib: 0.0; Efflux pump mplx: 2.5*; AHR activator: 23.2; Cmpd fluor yeast: 429.4*; Mdr1 pump inh: 4.6; Cdr2 pump inh: 118.7; Cdr1 pump inh: 4.1

What do the screens show for `O=c1oc2ccccc2c2c1C(c1ccc(Cl)cc1)Nc1ccc3ccccc3c1-2` (stereo unspecified)?
SMARCA2 activ: -0.1; TbMetRS inhib: -0.5; Efflux pump mplx: 1.0*; AHR activator: 5.9; H9c2 TAG inh: 26.2; Cmpd fluor yeast: 103.4; Mdr1 pump inh: -0.2; Cdr2 pump inh: 114.4; Cdr1 pump inh: 0.5

Results for CCCCOCCCNC(=O)C[C@H]1C[C@@]2(C(=O)OC)C(=C[C@H](C(C)(C)C)O[C@@H]2C)N(Cc2ccc3c(c2)OCO3)C1=O ?
SMARCA2 activ: -7.3

Results for Cc1ccc(CC2CC(=O)N(Cc3ccco3)C2=O)cc1 (stereo unspecified) ?
SMARCA2 activ: 0.3; TbMetRS inhib: -0.7; Efflux pump mplx: 1.2*; AHR activator: 2.5; H9c2 TAG inh: 8.3; Cmpd fluor yeast: 107.8; Mdr1 pump inh: 0.0; Cdr2 pump inh: 110.1; Cdr1 pump inh: 0.1

What do the screens show for `O=C(COc1ccccc1)NNc1nc2c(F)cccc2s1`?
SMARCA2 activ: 4.2; TbMetRS inhib: -0.8; Efflux pump mplx: -0.2; AHR activator: 22.3; H9c2 TAG inh: 0.7

What do the screens show for `Cc1ccc(OCC(=O)NNC(=O)CSc2ncc(C#N)c(N)n2)cc1`?
SMARCA2 activ: -2.0; TbMetRS inhib: -0.7; Efflux pump mplx: 18.0*; AHR activator: 21.7; Cmpd fluor yeast: 103.0; Mdr1 pump inh: -0.2; Cdr2 pump inh: 93.5; Cdr1 pump inh: -0.1

What do the screens show for `O=C(Nc1ccc(F)cc1)C1CCCN(c2cnccn2)C1` (stereo unspecified)?
SMARCA2 activ: 0.3; TbMetRS inhib: -0.4; Efflux pump mplx: -0.1; AHR activator: 9.2

Results for CCCCOc1ccc(C(=O)N/C(=C\c2ccc([N+](=O)[O-])cc2)C(=O)OCc2ccco2)cc1 ?
SMARCA2 activ: -1.5; TbMetRS inhib: -1.0; Efflux pump mplx: 0.4*; AHR activator: 0.1; H9c2 TAG inh: 9.8; Cmpd fluor yeast: 155.2; Mdr1 pump inh: 1.7; Cdr2 pump inh: 116.2; Cdr1 pump inh: 0.2

What do the screens show for `Cc1ccc(CSc2nnc(-c3cccs3)o2)cc1C`?
SMARCA2 activ: -1.9

Results for Cc1nnc(NC(=O)c2sc3nc(-c4cccs4)cc(C(F)(F)F)c3c2N)s1 ?
SMARCA2 activ: -5.4; TbMetRS inhib: -1.7; Efflux pump mplx: 1.3*; AHR activator: 17.9; Cmpd fluor yeast: 131.1; Mdr1 pump inh: 0.4; Cdr2 pump inh: 137.3; Cdr1 pump inh: 0.3

Results for CCN(CC)c1c2c(nc3ncnn13)CCCC2 ?
SMARCA2 activ: -5.1
